Assay outcomes from PubChem BioAssay.
MT stabilize HCS: microtubule stabilizers in HeLa cells, primary screen, imaging, high-content imaging. HeLa tubulin immunostaining HCS, 24 h; share of cells brighter than vehicle mean+2SD. % tubulin-high responders, % at 10 µM. 200,000 compounds, 0.83% hits;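 active means plate Z-score above 3 for both tubulin-high and condensed-nucleus cell shares, with cell loss under 80%, at 10 µM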;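 further: anti alpha tubulin signal scored within the nucleus-defined area of each cell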
ROMK primary: ROMK potassium channel modulators, primary screen, cell-based, thallium flux, MLSMR library | ATP-sensitive inward rectifier potassium channel 1 (Homo sapiens), P48048 | Tet-inducible ROMK, thallium flux fluorescence; actives lie on both sides | B-score at 10 µM | 130,000 compounds, 2% hits | AID 1918, 2009;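 active means signal ratio slope over the read window, or its plate-corrected B-score, at least 3 SD from the plate mean, either direction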;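 further: B-score of the F/F0 ratio slope over 7 to 12 s after thallium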
Target sequence (P48048 whole entry, looked up): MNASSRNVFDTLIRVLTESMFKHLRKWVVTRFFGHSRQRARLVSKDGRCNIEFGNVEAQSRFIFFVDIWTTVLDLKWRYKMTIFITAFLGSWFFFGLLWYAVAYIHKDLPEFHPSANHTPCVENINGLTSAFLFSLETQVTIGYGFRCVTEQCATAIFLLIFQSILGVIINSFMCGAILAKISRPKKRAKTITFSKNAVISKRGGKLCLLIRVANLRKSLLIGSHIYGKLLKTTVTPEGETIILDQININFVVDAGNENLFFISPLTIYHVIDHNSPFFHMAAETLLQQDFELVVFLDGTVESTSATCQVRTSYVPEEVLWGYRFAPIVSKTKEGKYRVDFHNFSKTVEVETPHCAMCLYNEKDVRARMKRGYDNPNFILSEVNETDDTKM
Redox H2O2 prof: compounds producing H2O2 with reducing agent – biochemical, NIH compound library profiling, artefact control for MLSCN library redox annotation, primary screen; DTT-dependent redox cycling H2O2, phenol red/HRP absorbance; 100% = 100 µM peroxide control, 0% = buffer; AID 878, 2007; activation, % at 10 µM; 200,000 compounds, 0.03% hits;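 active means activation of at least 50% relative to the plate's high and low controls in the primary single-dose screen; inactive means activation below 50%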;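 further: compound incubated with DTT at 0.8 mM final as the reducing agent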
KCC2 mod: KCC2 cotransporter modulators, thallium flux, primary screen, cell-based, HEK293 KCC2, FluoZin-2 fluorescence, MLSMR | Solute carrier family 12 member 5 (Homo sapiens), Q9H2X9 | KCC2 cells, thallium flux FluoZin-2 fluorescence | B-score of Tl+ flux slope (higher = more flux/activation; lower = inhibition) at 10 µM | 190,000 compounds, 2.2% hits | AID 1456, 2008;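 active means thallium flux slope and its plate-corrected score both differing from the plate sample mean at a set confidence after two filtering rounds, in either direction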;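 further: slope of fluorescence scaled to starting intensity during 10 to 20 s after thallium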
bCat nuc transl: modulators of beta-catenin nuclear translocation, primary screen, imaging, HeLa cells, immunofluorescence, high-content; 190,000 compounds, 0.3% hits; AID 1665, 2009; nuclear translocation activity, % at 5 µM;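 active means nuclear translocation activity above 50% at 5 µM, with a well cell count of 50 or more; inconclusive means wells under 50 cells across six images, flagged as toxic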;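 further: per-cell ratio of nuclear to cytoplasmic median beta-catenin stain intensity; plate controls were DMSO negative control for no effect and GSK-3 inhibitor IX positive control for full effect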
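Test system: human HeLa cells, native beta-catenin. Compound dosing: 5 µM primary single dose, 0.1% DMSO, 0.02–20 µM confirmation series. Incubation: compound exposure 24 h at 37°C. Detection: beta-catenin immunostaining with DAPI counterstain, 20x imaging, 6 fields/well. Read-out basis: Nuclear/cytoplasmic beta-catenin signal ratio, % activation.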
ROMK retest: ROMK channel modulator hit retest, confirmation, cell-based, thallium flux, duplicate, resupplied hits. fluorescence ratio; stronger effect = lower value. AID 1917, 2009. shares compounds with ROMK primary. normalized thallium flux (F/F0 slope) at 10 µM. 3,000 compounds, 54% hits;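 active means Flux at 10 µM at least 3 SD below or above vehicle control mean in one or both replicates; inconclusive means no clear call, values can overlap the other calls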
Numbers without * were called inactive; ? = inconclusive; / = no result given. Rows were chosen to be rich in hits. Some 3.7% of all compounds tested hit in one or more screens of this group.

SMILES	MT stabilize HCS	ROMK primary	Redox H2O2 prof	KCC2 mod	bCat nuc transl	ROMK retest
CCCC(c1nnnn1Cc1cccs1)N1CCN(C2CCCC2)CC1 (stereo not drawn)	3	/	-3	0.96	-3	/
O=C(C1CCN(S(=O)(=O)c2cccc3cccnc23)CC1)N1CCN(c2ccccc2)CC1	2	/	0	-0.13	2	/
CC1(C)Cc2c(sc3c2c(=O)n(-c2cccc(Cl)c2)c(=O)n3CC(N)=O)CO1	/	/	/	-0.054	-1	/
CCOc1nc2ccccc2cc1C=O	5	5.3*	0	-0.044	-1	0.12*
C=CCNC(=S)N1CCN(Cc2ccccc2)CC1	1	0.4	0	-0.87	0	/
O=C1/C(=C/c2ccc(O)c(O)c2)SC(=S)N1Nc1ccccc1	8	-2*	-4	-2.3	1	0.058*
COC(=O)C1C(c2ccccc2)C(C(=O)O)C1c1ccccc1 (stereo not drawn)	2	2	0	0.025	1	0.075
CCn1c(=O)cc(SCC(=O)NCc2ccco2)c2ccccc21	46*	3.5*	0	-0.078	55*	0.085
Cn1nc(-c2ccc(Cl)cc2)c2cc(C(=O)NCCCN3CCCC3)sc21	1	/	-2	/	/	0.059*
CCC(C)NCC(=O)Nc1ccc(-c2nc3cc(NC(=O)CNC(C)CC)ccc3o2)cc1 (stereo not drawn)	61	-2.3*	-1	-0.018	-6	0.061*
CC(C)(C)NC(=S)N/N=C\c1ccc(-c2ccc([N+](=O)[O-])cc2)o1	/	-3.5*	/	0.85	-1	0.048*
COc1cc(/C=N/NS(=O)(=O)c2ccc(C)c([N+](=O)[O-])c2)ccc1O	2	-0.15	-4	0.74	-2	/
OC(COC(c1ccc(Cl)cc1)c1ccc(Cl)cc1)CN1CCCC1 (stereo not drawn)	1	-3.9*	0	0.14	-4	0.057*
Cc1sc(NC(=O)c2ccccc2)c(C(c2ccc(Cl)cc2)N2CCN(CCO)CC2)c1C (stereo not drawn)	2	-2.4*	/	-0.24	/	0.071
CCCNCc1cc(OC)c(OCc2ccccc2)cc1Br	4	-1.1	1	-1	0	/
Cc1cc(C)nc(/N=C(\N)Nc2cccc(OCc3ccccc3)c2)n1	/	/	/	-0.037	26	0.055*
CCOc1ccccc1NC(=O)C(NCC1(N2CCCCC2)CCCCC1)c1ccccc1 (stereo not drawn)	3	-3.4*	0	-0.95	2	0.064*
Cc1csc(NC(=O)CSc2nnc(CCNC(=O)c3cccs3)n2C)n1	2	/	3	0.03	-1	/
NS(=O)(=O)c1ccc(CCNC(=O)c2ccc(C#CC3(O)CCCCC3)cc2)cc1	2	-0.43	1	0.14	2	0.082
CN(C)c1ccc(C(=O)c2ccccc2)cc1	3	/	-2	-0.11	-12	/
CC(C)(C)c1cc(C(=O)NNc2cccc(Cl)c2)n(Cc2ccccc2)n1	/	/	/	-0.43	0	0.057*
CC1(C)CC(N=C2C([N+](=O)[O-])=CC=C3C2=NC2(CCCCC2)N3O)CC(C)(C)N1	/	/	/	0.48	-2	0.076
O=C(Cc1n[nH]c(=O)c2ccccc12)OCC(=O)c1ccc2c(c1)OCCO2	21*	3.6*	1	0.4	18	0.083
O=C(NCc1ccccc1)c1ccc(Br)cc1	2	-4.5*	-1	0.23	-2	?
CCN(CC)S(=O)(=O)c1ccc(Oc2ccccc2)cc1	2	/	0	-0.49	-2	/
SMILES	MT stabilize HCS	ROMK primary	Redox H2O2 prof	KCC2 mod	bCat nuc transl	ROMK retest
Cc1c(C(N)=O)sc2ncn(CC(=O)NCCc3ccccc3)c(=O)c12	5	0.061	5	-0.13	0	/
COc1ccc(-n2c(O)c(/C=N/NS(=O)(=O)c3ccc(C)c([N+](=O)[O-])c3)c3ccccc3c2=O)cc1OC	4	-3.3*	-1	-1.2	0	?
COc1ccc(CCNC(=O)c2cc3c(C)nccc3[nH]c2=O)cc1OC	4	-0.045	1	-0.22	-1	/
COC(=O)c1ccc(OC(=O)c2ccc(OC)c(OC)c2)c(OC)c1	3	-3.9*	1	-0.094	2	0.08
CC(C)Cn1cc(C(=O)NC2CCN(Cc3ccccc3)CC2)c2c3ccccc3n(C)c2c1=O	5	-2.2*	-4	/	0	0.068*
COc1ccc(OCC(=O)N/N=C2/C=C(C)CC2)cc1	4	-0.51	-2	-0.69	-1	/
Cc1ccccc1Cn1cc(C)c(=O)[nH]c1=O	3	2.1*	0	-0.34	0	0.073
Cc1ccc(S(=O)(=O)NC(CC(C)C)C(=O)NCc2ccco2)cc1 (stereo not drawn)	1	0.3	0	/	/	/
C=CCOC(=O)C1=C(C)OC(N)=C(C#N)C1c1c(C)nn(-c2ccccc2)c1Cl (stereo not drawn)	4	-4*	2	-1.3	-1	0.059*
O=C(NC1CCCCCC1)c1cc(S(=O)(=O)N2CCCCC2)ccc1N1CCOCC1	3	-3.2*	0	-0.055	-2	0.061*
Cc1ccc(S(=O)(=O)N(C)C)cc1NC(=O)CCNC(=O)c1ccccc1Cl	12	/	0	0.59	2	/
Cc1cc(C)c[n+](C(C)C(=O)c2ccc(-c3ccccc3)cc2)c1 (stereo not drawn)	2	/	0	-3.1	3	/
C=CCNc1sc(C(=O)c2ccc(Br)s2)c(N)c1C#N	2	-3.6*	1	-3.1	-17	0.056*
COc1ccc(Cn2c(-c3ccc(OC)cc3)nc3ccccc32)cc1	3	-2.5*	1	-0.025	-2	?
CCOC(=O)N1CCC(n2c(SCC(=O)NCCC3=CCCCC3)nc3ccccc3c2=O)CC1	6	-7*	1	-0.5	-1	?
Cc1ccc(-n2cccn2)c(CN2CCC(CO)(CCc3ccccc3)CC2)c1	7	-3.3*	-3	0.36	1	0.061*
CCOC(=O)/C(C#N)=N\Nc1cc(Cl)ccc1OC	/	/	/	0.45	1	/
CNC(=S)NNC(=O)c1sc(-c2cc(C)on2)nc1C	/	0.73	/	0.81	0	/
Cc1cc(C)c(C#N)c(Oc2ccc(F)cc2)n1	4	/	1	0.92	-2	0.083
CCn1cc(C(=O)N2CCN(c3ccc(F)cc3)CC2)c2cc(OC)c(OC)cc2c1=O	5	-0.32	0	-0.27	-4	0.078
COc1ccc(C/C(O)=C(\C#N)c2nc3ccccc3s2)cc1	5	-3.1*	-1	-1.1	/	0.06*
CCOCCCNC(=O)Cc1ccc(OC)c(OC)c1	2	/	1	0.33	/	0.083
O=C(/C=C/c1ccco1)Nc1cccc(NC(=O)/C=C/c2ccco2)n1	3	/	1	-1.5	/	/
O=c1c2cnn(-c3ccccc3)c2nc(-c2cccs2)n1-c1ccc(Br)cc1	6	-0.31	0	-0.35	-4	/
COc1cc(/C=C2/C(=O)NN(c3ccc(Cl)cc3)C2=O)ccc1OC(=O)c1ccco1	2	-3.3*	1	-0.65	-2	0.071
